# Laboratory results as given in PubChem BioAssay AID822 (SRMLSC, 2007).
# Activity calls are given as the source filed them.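 How the source made its calls: active means half-maximal effective dose for blocking growth of human endothelial cells at most 100 µM; inactive means the rest.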
# Test system: HUVEC proliferation, viability ATP luminescence
# Experiment: HUVEC proliferation inhibition, dose response, cell-based, ATP luminescence (AID 822);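 further: cells exposed to compound for 72 h before the ATP read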
# How it was run: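 Material: HUVEC. Input: 1250 cells per well. Medium: endothelial basal medium (EBM) with 2% fetal bovine serum, collagen-coated wells. Compound: 0.039–20 µM, 0.2% DMSO. Times: compound treatment 72 h, 37 °C. Technique: CellTiter-Glo ATP luminescence. Read-out basis: % viability and fitted EC50. Format: collagen-coated multiwell plates.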
row,Compound,EC50
1,COc1ccc(-n2c(SCC(=O)Nc3sc4c(c3C#N)CCCC4)nnc2-c2ccc(O)cc2)cc1,4.32 µM
2,COC(=O)c1c(NC(=O)c2ccco2)sc(C(=O)Nc2ccc(F)cc2)c1C,2.98 µM
3,Cc1cccc(-c2nnc(NC(=O)c3ccc(Cl)cc3)o2)c1,2.78 µM
4,N#C/C(=C/c1ccc(N2CCCCCC2)o1)c1ccc(F)cc1,12.6 µM
5,Cc1ccccc1C(=O)c1cccn1CC(=O)NCCN1CCN(c2cccc(C)c2C)CC1,8.36 µM
6,COc1ccc(NC(=O)/C(Cl)=C(/Cl)S(=O)(=O)Cc2ccccc2)cn1,4.48 µM
7,Cn1c2ccccc2c(=O)c2c(=O)n(C3CCCCC3)c(-c3cccs3)nc21,8.3 µM
8,Oc1ccc(Cl)cc1-c1cc(-c2ccco2)[nH]n1,13.7 µM
9,Cc1cc(C)n(-c2nc(NCCC(C)C)c3c4c(sc3n2)COC(C)(C)C4)n1,14.5 µM
10,CCCOc1ccc(-c2nc(C#N)c(NCCCn3ccnc3)o2)cc1,11.3 µM
11,COc1cc(N=c2ssnc2Cl)c(OC)cc1Cl,20.9 µM
12,Cc1nn(Cc2ccc(Cl)c(Cl)c2)c(C)c1NC(=O)c1cc(-c2ccc3c(c2)OCO3)on1,1.35 µM
13,Cn1c(=O)c2c(nc(Oc3ccc4c(c3)OCO4)n2Cc2ccc(Cl)cc2)n(C)c1=O,5.33 µM
14,COc1cc2nc(N3CCN(C(=O)c4ccco4)CC3)nc(N)c2cc1OC,11.2 µM
15,O=C(C#Cc1cccc([N+](=O)[O-])c1)c1ccccc1,20.3 µM
16,CC(C)(C)OC(=O)N[C@@H](Cc1ccccc1)c1nnc(S(=O)(=O)Cc2cccc(F)c2)o1,14.3 µM
17,CCCCCCOC(=O)C(C#N)c1nc2ccccc2nc1N1CCN(CC)CC1 (stereo unspecified),8.05 µM
18,CC1CCc2sc3nc(N4CCN(CCO)CC4)n4ncnc4c3c2C1 (stereo unspecified),19.6 µM
19,CCCCS(=O)(=O)/C=C\C=C/S(=O)(=O)CCCC,5.04 µM
20,N#Cc1nc(-c2ccc(OCc3ccccc3Cl)cc2)oc1NCCCn1ccnc1,2.55 µM
21,CCOC(=O)c1cc2c(N)c(C(=O)c3cc(C#N)c(SC)nc3C)sc2nc1C,5.27 µM
22,CCC(C)[C@@H](NC(=O)OC(C)(C)C)c1nnc(S(=O)(=O)Cc2cccc(C)c2)o1 (stereo partly specified),19.3 µM

row,Compound,EC50
1,Cc1ccc2[nH]c(=O)c(C3C(C#N)=C(N)Oc4c3ccc3cccnc43)cc2c1 (stereo unspecified),9.52 µM
2,CC(C)(C)c1nn(-c2ccccc2)c2[nH]c(=O)c(CNCc3ccc4c(c3)OCO4)cc12,8.15 µM
3,Cc1ccccc1NC(=O)CSC(N)=O,19 µM
4,Cc1cc(/C=N/n2cnnc2)c(C)n1-c1ccc(OCc2ccc(Cl)cc2Cl)cc1,4.39 µM
5,c1ccc(-c2noc(-c3ccc4c(c3)OCO4)n2)nc1,2.47 µM
6,CCOC(=O)c1c(OCC)[nH]c2c1cc(O)c1ccccc12,17.4 µM
7,CCc1ccc(-c2nc(CN3CCC(C(=O)N4CCN(c5ccccn5)CC4)CC3)c(C)o2)cc1,14.2 µM
8,COc1ccc(-n2nc(C(=O)NCc3ccco3)c3c4ccccc4n(C)c3c2=O)cc1Cl,19.7 µM
9,CCOc1ccc(Nc2oc(-c3ccc(Cl)cc3)nc2C#N)cc1,> 10 µM (inactive)
10,CN1CCN(c2ccccc2NC(=O)c2cccc(OCc3ccccc3)c2)CC1,10.8 µM
11,COc1ccc(CNC(=O)c2c(N)n(CCCN3CCOCC3)c3nc4ccccc4nc23)cc1,10 µM
12,c1cc2c3c(cccc3c1)NC1(CCCCCC1)N2,> 10 µM (inactive)
13,CCOC(=O)c1c(NC(=O)CCl)sc(C(=O)N(CC)CC)c1C,12.3 µM
14,CCCc1[nH]nc2c1C(c1ccc(Br)s1)C(C#N)=C(N)O2 (stereo unspecified),8.67 µM
15,COc1cc(-c2nnc(COc3ccc4cc(Br)ccc4c3)o2)cc(OC)c1OC,12.1 µM
16,CC1CCC(C(=O)c2c(O)c3ccccc3oc2=O)CC1 (stereo unspecified),7.71 µM
17,CCOC(=O)Cc1c(C)nc2c(-c3cccc(Br)c3)c[nH]n2c1=O,3.01 µM
18,CC(C)=CCC/C(C)=C/CCC(C)NCCN1CCNCC1 (stereo unspecified),14.6 µM
19,COc1ccc2cc3cc(C(=O)Nc4ccc5c(c4)OCCO5)oc3nc2c1,11.7 µM
20,CN1C[C@H](CNC(=O)OCc2ccccc2)C[C@@H]2c3cccc4c3c(cn4C)C[C@H]21,8.44 µM
21,COc1c(F)c(F)c(C(=O)Nc2ccc(N3CCN(Cc4ccccc4)CC3)cc2)c(F)c1F,10.9 µM
22,O=C(Nc1ccc2c(c1)OCO2)c1cc(C2CC2)on1,6.54 µM

row,Compound,EC50
1,O=C1CC(c2ccco2)Cc2nc(Nc3nc(-c4ccccc4)c4ccccc4n3)ncc21 (stereo unspecified),7.44 µM
2,COc1ccc(C(=O)C(CN2CCOCC2)c2ccccc2)cc1 (stereo unspecified),11.7 µM
3,C=C(C)COc1ccc(-c2n[nH]c(C)c2Oc2ccccc2OC)c(O)c1,10.9 µM
4,COc1ccc(Cc2nc(C(=O)Nc3ccc(Cl)cc3)cs2)cc1,19.9 µM
5,Cc1c(CCOC(=O)C2C3CC4CC(C3)CC2C4)sc[n+]1CC(=O)c1ccc(Br)cc1 (stereo unspecified),11.4 µM
6,CCCOC(=O)c1ccc(Oc2cn[nH]c2-c2ccc(OC)cc2O)cc1,12.3 µM
7,N=c1c2c(-c3ccccc3)c(-c3ccccc3)oc2ncn1CCCN1CCOCC1,13.6 µM
8,CCOC(=O)c1ccccc1Nc1cn(C(C)=O)c2ccccc12,11.7 µM
9,CCOC(=O)c1sc(NC(=O)CSc2nnnn2-c2ccc(C)cc2C)nc1C,13.7 µM
10,Cc1cc(N2CCCCC2)nc2ccc(NC(=O)c3ccc(Br)o3)cc12,17.2 µM
11,CC(=O)Nc1ccc(NC2=Nc3ccccc3N3C2=Nc2c(c(C)nn2-c2ccccc2)C3c2ccccc2)cc1 (stereo unspecified),15.8 µM
12,CCc1nc(SCC(=O)Nc2ccc3c(c2)OCCO3)c2oc3ccccc3c2n1,9.5 µM
13,CCOC(=O)c1ccc(NC(=O)CCc2nc(-c3ccc(C)cc3)no2)cc1,16.5 µM
14,CCCCCCn1c(O)c(C=NC2CCCCC2N)c(=O)[nH]c1=O (stereo unspecified),9.15 µM
15,CNC(=O)c1ccc(-c2sc3nc(N4CCOCC4)c4c(c3c2N)CCCC4)o1,10.5 µM
16,N#CC(c1ccccc1)c1ccc2c(C(F)(F)F)cc(C(F)(F)F)nc2n1 (stereo unspecified),16.7 µM
17,O=[N+]([O-])c1ccc(/C=N/Nc2nc(N3CCCC3)nc(N3CCCC3)n2)o1,16.2 µM
18,Cc1sc2nc(SCC(=O)C(C)(C)C)n(Cc3ccco3)c(=O)c2c1C,13.9 µM
19,CC(C)COC(=O)c1ccc2c(c1O)C(=O)c1ccccc1C2=O,3.11 µM
20,CCCCc1oc2ccccc2c1C(=O)c1cc(I)c(OCCN(CC)CC)c(I)c1,5.72 µM
21,CCOc1cc(S(=O)(=O)N2CC=C(c3ccc(F)cc3)CC2)c(OCC)cc1-n1cnnn1,20 µM
22,O=C(CSc1ccc2c(c1)OCCO2)Nc1ccc(Cl)cn1,5.53 µM

row,Compound,EC50
1,CCOc1cc(/C=N\NC(=O)Cn2nc([N+](=O)[O-])cc2C)ccc1OCc1cccc2ccccc12,20.7 µM
2,CCCCc1ccc(Nc2nc(CCC)cc(=O)[nH]2)cc1,9.15 µM
3,COc1ccccc1N1CCN(CC(=O)c2c(C)[nH]c3cc(C)ccc23)CC1,10.2 µM
4,O=C1Nc2ccccc2/C1=C/C(=O)c1cccs1,7.52 µM
5,COC(=O)C(CC(=O)c1ccc(Br)cc1)n1ccnc1 (stereo unspecified),9.3 µM
6,C=C(C)COc1ccc(-c2n[nH]c(C)c2-c2ccccc2OC)c(O)c1,13 µM
7,Cc1ccc(C(=O)c2c(C)oc3c2C(=O)C(=O)c2ccccc2-3)cc1,20 µM
8,O=C(CSc1nnc(-c2ccccc2O)o1)Oc1ccc(OCc2ccccc2)cc1,10.1 µM
9,CCN1CCN(c2cc(C)c3cc(NC(=O)c4ccc(OC)c(OC)c4)ccc3n2)CC1,13.6 µM
10,O=C(CCN1CCN(Cc2ccccc2)CC1)Nc1ccc(OCc2ccccc2)cc1,14.1 µM
11,COc1ccc2nc(Nc3nc(CSc4nnnn4-c4ccccc4)cc(=O)[nH]3)nc(C)c2c1,4.49 µM
12,COc1ccc(-c2cc(C#N)nc(N3CCNCC3)n2)cc1,12.8 µM
13,c1ccc2c(c1)oc1c(Nc3ccc(CN4CCOCC4)cc3)ncnc12,5.35 µM
14,CCN1CCN(c2ncc(C(=O)Nc3cc(Cl)c(OC)cc3OC)c3ccccc23)CC1,14.2 µM
15,Cc1ccc(Cn2nc(C)c(NC(=O)c3cc(-c4ccc5c(c4)OCO5)on3)c2C)cc1,10.2 µM
16,OC(C#Cc1ccccn1)c1cccs1 (stereo unspecified),4.29 µM
17,COc1ccc(N/N=C2/CCCCC2=O)cc1,3.51 µM
18,CCOC(=O)c1c(NC(=O)CSc2nc(C)cc(C)c2C#N)sc(C(C)=O)c1C,4.87 µM
19,CCn1cc(C(=O)NCc2ccc3c(c2)OCO3)c(=O)c2cc(F)c(N3CCN(C(=O)c4ccco4)CC3)cc21,10.4 µM
20,O=C(Nc1cccc(-c2nc3ncccc3o2)c1)c1cc2ccccc2o1,14.1 µM
21,COc1ccc2nc3oc(C(=O)N4CCN(c5ccccc5F)CC4)cc3cc2c1,15.5 µM
22,CCCCN(CC)S(=O)(=O)c1ccc(C(=O)Nc2nnc(-c3ccccc3Cl)o2)cc1,3.8 µM

row,Compound,EC50
1,Cc1cccc(NC(=O)Nc2cccc(Oc3c(F)c(F)c(F)c(F)c3F)c2)c1,15.3 µM
2,c1ccc(-c2nc(N3CCCCCC3)c3ccccc3n2)nc1,1.55 µM
3,OCc1ccc(O)c2ncccc12,20.5 µM
4,N#CC1=C(N)Oc2cc(Nc3ccccc3)ccc2C1c1ccncc1 (stereo unspecified),1.32 µM
5,C#CCn1c(=NC(=O)c2ccc(Br)s2)sc2cccc(OC)c21,12.2 µM
6,CCCOC(=O)c1ccc(Oc2cn[nH]c2-c2ccc(OCC)cc2O)cc1,9.51 µM
7,O=c1[nH]c2cc3c(cc2cc1C(c1nnnn1Cc1ccccc1)N1CCCCCC1)OCCO3 (stereo unspecified),13.1 µM
8,COC(=O)CS(=O)(=O)c1nnc([C@H](Cc2ccccc2)NC(=O)OC(C)(C)C)o1,8.85 µM
9,Cc1cc(C)cc(OC(=O)CS(=O)c2ccc(C(F)(F)F)cc2[N+](=O)[O-])c1 (stereo unspecified),18.7 µM
10,Cc1cc(NC(=O)CSc2nc3c(sc4ccccc43)c(=O)n2CCCN2CCOCC2)n[nH]1,18.2 µM
11,COc1ccccc1C1CC(c2c(-c3ccccc3)c3cc(Cl)ccc3[nH]c2=O)=NN1S(C)(=O)=O (stereo unspecified),8.65 µM
12,COc1ccc2nc(NC(=O)CSC3=NCCS3)sc2c1,4.95 µM
13,COc1ccc(-c2nnc(NC(=O)c3ccc(S(=O)(=O)N4CCCc5ccccc54)cc3)o2)cc1,2.96 µM
14,CCC(C)(C)NC(=O)C(c1ccc(C)o1)N(Cc1cccs1)C(=O)Cn1nnc2ccccc21 (stereo unspecified),11.7 µM
15,C=CCOC(=O)C1=C(C)NC(SCC(=O)Nc2nccs2)=C(C#N)C1c1cccs1 (stereo unspecified),6.19 µM
16,O=C1CCCc2c1[nH]c1ccc(Br)cc21,> 10 µM (inactive)
17,CC(C)c1nnc(NC(=O)CCS(=O)(=O)c2nc(-c3cccs3)cc(C(F)(F)F)n2)s1,9.9 µM
18,Cc1cccc(-c2nc(CN3CCCC(C(=O)NC4CCC(C)CC4)C3)c(C)o2)c1 (stereo unspecified),11.6 µM
